Data taken from ChEMBL document CHEMBL3259808, “Optimization of antitrypanosomatid agents: identification of nonmutagenic drug candidates with in vivo activity” (J Med Chem, 2014).
Activity calls are given as the source filed them.

What was measured:
Trypanosoma cruzi [1] = assay: Antitrypanosomal activity against Trypanosoma cruzi Tulahuen 2 epimastigotes assessed as growth inhibition after 5 days; assay type: functional, organism-based; conditions: Trypanosoma cruzi, Tulahuen 2, 120 h
How it was run: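 Epimastigotes were grown axenically at 28 °C in BHI-tryptose with 5% FBS and seeded from a 5–7 day culture at 1 × 10⁶ cells/mL. Drug from a DMSO stock was added (final DMSO ≤0.4%; the control contained 0.4% DMSO). Duplicates were run. A600 was read at day 5, and % inhibition was calculated relative to day-0 and control readings. IC50 = concentration that halves the absorbance ratio.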

[2] = Selectivity index, ratio of IC50 for African green monkey Vero cells to IC50 for Trypanosoma cruzi Sylvio X-10 amastigotes; assay type: toxicity, cell-based; conditions: read-out: Ratio IC50
How it was run: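 VERO cytotoxicity: cells exposed 48 h at 37 °C, 5% CO2 to serial dilutions from a maximum of 2000 μM (DMSO stocks; DMSO <0.1% control); growth inhibition read by MTT at 570 nm. Amastigote IC50: Sylvio X-10-infected VERO cells, five doses, infected cells counted among 300 (Giemsa), quadruplicate, three experiments, sigmoidal fit. SI = IC50 VERO / IC50 amastigote.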

[3] = Selectivity index, ratio of IC50 for human RBC to IC50 for Trypanosoma cruzi Sylvio X-10 amastigotes
How it was run: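 Hemolysis: washed human erythrocytes (2% w/v in PBS) incubated 24 h at 37 °C with compound at final 50, 100 and 200 μM. Ten replicates per concentration. Hemoglobin release read at 405 nm against water lysis as 100%; amphotericin B 1.5 μM was the positive control. SI = IC50 red cells / parasite IC50 (Sylvio X-10 amastigotes or Tulahuen 2 epimastigotes).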

[4] = Selectivity index, ratio of IC50 for mouse J774.1 cells to IC50 for Trypanosoma cruzi Sylvio X-10 amastigotes; assay type: toxicity; conditions: read-out: Ratio IC50
How it was run: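 J774.1 macrophages grown in DMEM with 10% heat-inactivated FCS and allowed to attach 48 h, then exposed 48 h at 37 °C to 12.5–400.0 μM. Triplicates. MTT 0.1 mg/mL for 3 h, read at 560 nm; IC50 by linear regression against the solvent control. SI = IC50 J774.1 / parasite IC50 (Sylvio X-10 amastigotes or Tulahuen 2 epimastigotes, the latter measured by A600 growth inhibition at day 5).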

Trypanosoma cruzi [5] = assay: Antitrypanosomal activity against Trypanosoma cruzi Sylvio X-10 amastigotes infected in African green monkey Vero cells assessed as eradication of amastigotes at 5 uM after 5 days by optical microscopic analysis; assay type: functional, organism-based; conditions: in the assay text read “after 72 hrs” for “after 5 days”
How it was run: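 VERO cells infected with Sylvio X-10 parasites were treated with 5 μM compound and examined by optic microscopy after 72 h of incubation for intracellular amastigotes and trypomastigotes.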

Salmonella typhimurium [6] = assay: Mutagenic activity in Salmonella typhimurium TA98 at 5 to 400 ug/plate by Ames test; assay type: toxicity, organism-based; conditions: salmonella enterica subsp. enterica serovar typhimurium
How it was run: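 Ames plate-incorporation assay with S. typhimurium TA98 in Vogel-Bonner E minimal glucose agar. Toxicity toward the bacteria was checked first. DMSO solutions were run in triplicate at five consecutive third-dilutions, starting at the highest non-toxic dose. Positive controls were 4-nitro-o-phenylenediamine (20.0 μg/plate) and 2-aminofluorene (10.0 μg/plate); DMSO was the negative control. Revertants were counted manually. A compound was called mutagenic when revertants were at least twice the negative control at two or more consecutive doses.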

Salmonella typhimurium [7] = assay: Mutagenic activity in Salmonella typhimurium TA100 at 0.003 to 0.2 ug/plate by Ames test in presence of mouse liver S9 fraction; assay type: toxicity, organism-based; conditions: salmonella enterica subsp. enterica serovar typhimurium
How it was run: (§1)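 Plate-incorporation Ames test on minimal glucose agar with 500 μL Aroclor-treated mouse liver S9 added. DMSO solutions were tested at five consecutive 3-fold dilutions from the highest non-toxic dose, in triplicate, with a DMSO negative control. Revertants were counted manually; a compound was scored mutagenic when revertants were at least twice the negative control for two or more consecutive doses.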

Salmonella typhimurium [8] = assay: Mutagenic activity in Salmonella typhimurium TA102 at 3.09 to 250 ug/plate by Ames test; assay type: toxicity, organism-based; conditions: salmonella enterica subsp. enterica serovar typhimurium
How it was run: (§2)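 Direct plate incubation on minimal glucose agar (Vogel-Bonner E). Compound toxicity to the bacteria was checked first. DMSO solutions were tested at five consecutive 3-fold dilutions, starting from the highest non-toxic dose, in triplicate, without metabolic activation. DMSO served as negative control. Revertants were counted manually; mutagenic = revertants at least double the negative control at two or more consecutive doses.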

Salmonella typhimurium [9] = assay: Mutagenic activity in Salmonella typhimurium TA1535 at 3.09 to 250 ug/plate by Ames test; assay type: toxicity, organism-based; conditions: salmonella enterica subsp. enterica serovar typhimurium; how it was run: as §2
Salmonella typhimurium [10] = assay: Mutagenic activity in Salmonella typhimurium TA1535 at 3.09 to 250 ug/plate by Ames test in presence of mouse liver S9 fraction; assay type: toxicity, organism-based; conditions: salmonella enterica subsp. enterica serovar typhimurium; how it was run: as §1
[11] = Stability of the compound in aqueous solution assessed as compound remaining at 1 mM at pH 7.4 after 1 hr by TLC analysis; assay type: physicochemical; conditions: aqueous solution, pH 7.4; read-out: Stability
How it was run: (§3)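 DMSO stocks diluted to final 1 mM in KCl·HCl pH 1.0, citrate pH 6.0, Tris·HCl pH 7.4 or borax·HCl pH 9.0 buffer. Incubated 1 h at 37 °C, then ethyl acetate extracts checked by TLC for decomposition products.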

[12] = Stability of the compound in aqueous solution assessed as compound remaining at 1 mM at pH 9 after 1 hr by TLC analysis; assay type: physicochemical; conditions: aqueous solution, pH 9; read-out: Stability; how it was run: as §3
Mus musculus = assay: Toxicity in BALB/c mouse assessed as mortality at 100 mg/kg/day, po for 14 days; assay type: organism-based; design: route oral; conditions: in vivo, 336 h
How it was run: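 Uninfected female BALB/c mice (n = 2/group) received intragastric gavage daily for 14 days in saline/Tween 80 (4:1). They were weighed and monitored daily, then sacrificed for macroscopic necropsy of organs.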

Trypanosoma cruzi [13] = assay: Antitrypanosomal activity against Trypanosoma cruzi CL Brener infected in BALB/c mouse assessed as peak of maximum parasitemia at 107 umol/kg/day, po for 14 days administered in saline and tween 80 measured up to 60 days relative to control; assay type: functional
How it was run: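 Male BALB/c mice (30 days old, 25–30 g, SPF) were infected i.p. with 10³ blood trypomastigotes, n = 8/group. Daily oral gavage in saline/Tween 80 (4:1) ran for 14 days from day 6 post-infection; controls received vehicle only. Parasitemia was counted weekly in tail-vein blood by hemocytometer for 60 days, and survival was recorded.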

Trypanosoma cruzi [14] = assay: Antitrypanosomal activity against Trypanosoma cruzi CL Brener infected in BALB/c mouse assessed as decrease in plasmodial antibodies at 214 umol/kg/day, po for 14 days administered in cholesterol/surfactant/phosphate buffer measured on day 60 by ELISA; assay type: functional, organism-based; conditions: in the assay text read “anti-Trypanosoma cruzi antibodies” for “plasmodial antibodies”
How it was run: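 Infected male BALB/c mice (n = 7/group) were dosed orally for 14 days from day 6 post-infection in cholesterol/surfactant/phosphate buffer pH 7.4 microemulsion; the control group received vehicle. Anti-T. cruzi antibodies were measured by ELISA (each serum tested twice) at days 30 and 60 post-infection and compared with untreated animals and a healthy-animal cutoff.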

Br.C=CCn1c(-c2ccc(Cl)cc2)cs\c1=N/N=C/C=C/c1ccco1.O
IC50 (Trypanosoma cruzi [1]): 1300 nM
selectivity ratio [2]: > 1000
Ratio IC50 [3]: > 234
selectivity ratio [4]: > 200
Activity (Trypanosoma cruzi [5]): Active
Activity (Salmonella typhimurium [6]): Non-toxic
Activity (Salmonella typhimurium [7]): Non-toxic
Activity (Salmonella typhimurium [8]): Non-toxic
Activity (Salmonella typhimurium [9]): Non-toxic
Activity (Salmonella typhimurium [10]): Non-toxic
remaining at 1 h, 1000 µM [11]: > 95%
remaining at 1 h, 1000 µM [12]: > 95%
Activity (Mus musculus): Non-toxic
Time (Trypanosoma cruzi [13]): 26 days
Activity (Trypanosoma cruzi [14]): Active
